In ChEMBL document CHEMBL1909525, “Synthesis and anticonvulsant activity of novel 2,6-diketopiperazine derivatives. Part 1: perhydropyrrole[1,2-a]pyrazines” (Eur J Med Chem, 2011):
The source made the active and inactive calls. The rule behind the calls is not given here.

Assays:
[1] = Neurotoxicity in ip dosed albino Carworth Farms No.1 mouse assessed as motor impairment after 0.25 hrs by rotarod test; format: toxicity, organism-based; conditions: Carworth Farms No.1 (albino), in vivo
How it was run: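 Mouse quantification at the time of peak effect, compound given i.p. in 0.5% methylcellulose. Groups of at least eight mice received varied doses until at least two points fell between 100 and 0% response. PI = TD50/ED50 MES.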

[2] = test system: Mus musculus; assay: Anticonvulsant activity in ip dosed albino Carworth Farms No.1 mouse assessed as time needs to show peak effect for electric-current for 3 secs-induced seizure after 0.25 hrs by 6Hz minimal clonic seizure test; format: functional
[3] = test system: Mus musculus; assay: Neurotoxicity in albino Carworth Farms No.1 mouse assessed as motor impairment at 30 mg/kg, ip after 0.5 hrs by rotarod test; format: toxicity, organism-based; parameters: dose 30 mg/kg, route intraperitoneal; conditions: in vivo
How it was run: (§1)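 Rotorod neurotoxicity in mice at 6 r.p.m. Compound given i.p. (30, 100, 300 mg/kg) in 0.5% methylcellulose; tested at 30 min and 4 h. Impairment is inability to keep equilibrium on the rod for a given time; scored as impaired/tested.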

[4] = test system: Mus musculus; assay: Neurotoxicity in albino Carworth Farms No.1 mouse assessed as motor impairment at 100 mg/kg, ip after 0.5 hrs by rotarod test; format: toxicity, organism-based; parameters: dose 100 mg/kg, route intraperitoneal; conditions: in vivo; how it was run: as §1
[5] = test system: Mus musculus; assay: Neurotoxicity in albino Carworth Farms No.1 mouse assessed as motor impairment at 300 mg/kg, ip after 0.5 hrs by rotarod test; format: toxicity, organism-based; parameters: dose 300 mg/kg, route intraperitoneal; conditions: in vivo; how it was run: as §1
[6] = test system: Mus musculus; assay: Anticonvulsant activity in albino Carworth Farms No.1 mouse assessed as protection against subcutaneous metrazol-induced seizure at 30 mg/kg, ip after 0.5 hrs; format: functional, organism-based; parameters: dose 30 mg/kg
How it was run: (§2)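 Mouse scMET test. Compound given i.p. (30, 100 or 300 mg/kg) in 0.5% methylcellulose. Pentylenetetrazole 85 mg/kg (CD97) given s.c. at 0.5 or 4 h, then mice observed for 30 min. Protection is absence of clonic spasms; scored as protected/tested.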

[7] = test system: Mus musculus; assay: Anticonvulsant activity in albino Carworth Farms No.1 mouse assessed as protection against subcutaneous metrazol-induced seizure at 30 mg/kg, ip after 4 hrs; format: functional, organism-based; parameters: dose 30 mg/kg; how it was run: as §2
[8] = test system: Mus musculus; assay: Anticonvulsant activity in albino Carworth Farms No.1 mouse assessed as protection against subcutaneous metrazol-induced seizure at 100 mg/kg, ip after 0.5 hrs; format: functional, organism-based; parameters: dose 100 mg/kg; how it was run: as §2
[9] = test system: Mus musculus; assay: Anticonvulsant activity in albino Carworth Farms No.1 mouse assessed as protection against subcutaneous metrazol-induced seizure at 100 mg/kg, ip after 4 hrs; format: functional, organism-based; parameters: dose 100 mg/kg; how it was run: as §2
[10] = test system: Mus musculus; assay: Anticonvulsant activity in albino Carworth Farms No.1 mouse assessed as protection against subcutaneous metrazol-induced seizure at 300 mg/kg, ip after 0.5 hrs; format: functional, organism-based; parameters: dose 300 mg/kg; how it was run: as §2
[11] = test system: Mus musculus; assay: Anticonvulsant activity in albino Carworth Farms No.1 mouse assessed as protection against subcutaneous metrazol-induced seizure at 300 mg/kg, ip after 4 hrs; format: functional, organism-based; parameters: dose 300 mg/kg; how it was run: as §2
[12] = test system: Mus musculus; assay: Anticonvulsant activity in albino Carworth Farms No.1 mouse assessed as protection against maximal electroshock-induced seizure at 30 mg/kg, ip after 0.5 hrs; format: functional, organism-based; parameters: dose 30 mg/kg
How it was run: (§3)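 Mouse MES test with compound given i.p. (30, 100 or 300 mg/kg) in 0.5% methylcellulose; tested at 0.5 and 4 h. Corneal stimulus of 50 mA at 60 Hz for 0.2 s, electrodes primed with 0.5% butacaine in 0.9% NaCl. Protection is abolition of hindlimb tonic extension; scored as protected/tested.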

[13] = test system: Mus musculus; assay: Anticonvulsant activity in albino Carworth Farms No.1 mouse assessed as protection against maximal electroshock-induced seizure at 30 mg/kg, ip after 4 hrs; format: functional, organism-based; parameters: dose 30 mg/kg; how it was run: as §3
[14] = test system: Mus musculus; assay: Anticonvulsant activity in albino Carworth Farms No.1 mouse assessed as protection against maximal electroshock-induced seizure at 100 mg/kg, ip after 0.5 hrs; format: functional, organism-based; parameters: dose 100 mg/kg; how it was run: as §3
[15] = test system: Mus musculus; assay: Anticonvulsant activity in albino Carworth Farms No.1 mouse assessed as protection against maximal electroshock-induced seizure at 100 mg/kg, ip after 4 hrs; format: functional, organism-based; parameters: dose 100 mg/kg; how it was run: as §3
[16] = test system: Mus musculus; assay: Anticonvulsant activity in albino Carworth Farms No.1 mouse assessed as protection against maximal electroshock-induced seizure at 300 mg/kg, ip after 0.5 hrs; format: functional, organism-based; parameters: dose 300 mg/kg; how it was run: as §3
[17] = test system: Mus musculus; assay: Anticonvulsant activity in albino Carworth Farms No.1 mouse assessed as protection against maximal electroshock-induced seizure at 300 mg/kg, ip after 4 hrs; format: functional, organism-based; parameters: dose 300 mg/kg; how it was run: as §3
[18] = test system: Mus musculus; assay: Neurotoxicity in albino Carworth Farms No.1 mouse assessed as motor impairment at 30 mg/kg, ip after 4 hrs by rotarod test; format: toxicity, organism-based; parameters: dose 30 mg/kg, route intraperitoneal; conditions: in vivo; how it was run: as §1
[19] = test system: Mus musculus; assay: Neurotoxicity in albino Carworth Farms No.1 mouse assessed as motor impairment at 300 mg/kg, ip after 4 hrs by rotarod test; format: toxicity, organism-based; parameters: dose 300 mg/kg, route intraperitoneal; conditions: in vivo; how it was run: as §1
[20] = test system: Mus musculus; assay: Anticonvulsant activity in albino Carworth Farms No.1 mouse assessed as protection against electric-current for 3 secs-induced seizure at 100 mg/kg, ip after 2 hrs by 6Hz minimal clonic seizure test; format: functional, organism-based; parameters: dose 100 mg/kg
How it was run: (§4)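 6 Hz psychomotor seizure test in mice. Compound given i.p. as a suspension in 0.5% methylcellulose. Corneal stimulation at 32 mA, 0.2-ms monopolar rectangular pulses at 6 Hz for 3 s, from a constant-current device. Tests run 0.25–4 h after dosing. A mouse counted as protected if it resumed normal exploratory behaviour within 10 s; scored as protected/tested.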

[21] = test system: Mus musculus; assay: Anticonvulsant activity in albino Carworth Farms No.1 mouse assessed as protection against electric-current for 3 secs-induced seizure at 100 mg/kg, ip after 0.25 hrs by 6Hz minimal clonic seizure test; format: functional, organism-based; parameters: dose 100 mg/kg; how it was run: as §4
[22] = test system: Mus musculus; assay: Anticonvulsant activity in albino Carworth Farms No.1 mouse assessed as protection against electric-current for 3 secs-induced seizure at 100 mg/kg, ip after 4 hrs by 6Hz minimal clonic seizure test; format: functional, organism-based; parameters: dose 100 mg/kg; how it was run: as §4
[23] = test system: Mus musculus; assay: Neurotoxicity in albino Carworth Farms No.1 mouse assessed as motor impairment at 100 mg/kg, ip after 0.25 hrs by rotarod test; format: toxicity, organism-based; parameters: dose 100 mg/kg, route intraperitoneal; conditions: in vivo
How it was run: (§5)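 Rotorod neurotoxicity in mice (18–25 g) following i.p. dosing of a suspension in 0.5% methylcellulose in water, tested at intervals between 0.25 and 4 h. Impairment was scored as failure to keep equilibrium on a 6 r.p.m. rod, reported as number impaired/number tested.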

[24] = test system: Mus musculus; assay: Neurotoxicity in albino Carworth Farms No.1 mouse assessed as motor impairment at 100 mg/kg, ip after 2 hrs by rotarod test; format: toxicity, organism-based; parameters: dose 100 mg/kg, route intraperitoneal; conditions: in vivo; how it was run: as §5
[25] = test system: Mus musculus; assay: Neurotoxicity in albino Carworth Farms No.1 mouse assessed as motor impairment at 100 mg/kg, ip after 4 hrs by rotarod test; format: toxicity, organism-based; parameters: dose 100 mg/kg, route intraperitoneal; conditions: in vivo; how it was run: as §1
[26] = test system: Mus musculus; assay: Neurotoxicity in albino Carworth Farms No.1 mouse assessed as motor impairment at 100 mg/kg, ip after 1 hr by rotarod test; format: toxicity, organism-based; parameters: dose 100 mg/kg, route intraperitoneal; conditions: in vivo; how it was run: as §5
[27] = test system: Mus musculus; assay: Anticonvulsant activity in albino Carworth Farms No.1 mouse assessed as protection against electric-current for 3 secs-induced seizure at 100 mg/kg, ip after 1 hr by 6Hz minimal clonic seizure test; format: functional, organism-based; parameters: dose 100 mg/kg; how it was run: as §4

| Structure (SMILES) | Activity [3] | Activity [4] | Activity [5] | Activity [6] | Activity [7] | Activity [8] | Activity [9] | Activity [10] | Activity [11] | Activity [12] | Activity [13] | Activity [14] | Activity [15] | Activity [16] | Activity [17] | Activity [18] | Activity [19] | other results |
| --- | --- | --- | --- | --- | --- | --- | --- | --- | --- | --- | --- | --- | --- | --- | --- | --- | --- | --- |
| CC[C@@H](C(N)=O)N1CCCC1=O |  |  |  |  |  |  |  |  |  |  |  |  |  |  |  |  |  | TD50 at 0.25 h [1]: > 500 mg/kg; Time [2]: 1 h |
| C[C@@H]1C(=O)NC(=O)[C@@H]2CCCN12 | Non-toxic | Non-toxic | Non-toxic | inactive | inactive | inactive | inactive | inactive | inactive | inactive | inactive | inactive | inactive | inactive | inactive | Non-toxic | Non-toxic |  |
| O=C1[C@@H]2CCCN2[C@H](c2ccccc2)C(=O)N1Cc1ccccc1 | Non-toxic | Non-toxic | Non-toxic | inactive | inactive | inactive | inactive | inactive | inactive | inactive | inactive | inactive | inactive | inactive | inactive | Non-toxic | Non-toxic |  |
| CN1C(=O)[C@H](c2ccccc2)N2CCC[C@H]2C1=O.Cl | Non-toxic | Non-toxic | Toxic | inactive | inactive | inactive | inactive | Active | inactive | inactive | inactive | inactive | inactive | Active | inactive | Non-toxic | Non-toxic |  |
| O=C1[C@@H]2CCCN2[C@H](c2ccccc2)C(=O)N1CCc1ccccc1 | Non-toxic | Non-toxic | Non-toxic | inactive | inactive | inactive | inactive | inactive | inactive | inactive | inactive | inactive | inactive | inactive | inactive | Non-toxic | Non-toxic | Activity [20]: inactive; Activity [21]: inactive; Activity [22]: inactive; Activity [23]: Non-toxic; Activity [24]: Non-toxic; Activity [25]: Non-toxic; Activity [26]: Non-toxic; Activity [27]: inactive |
